A selection: hits, their analogues and other compounds. The true share with any hit is near 4.9%.
NF-kB neuron act = compounds increasing NF-kB expression in human neuronal cells | NF-kB reporter expression; stronger effect = higher value | fold change at 12.5 µM | actives 1.6% (n = 190,000) | AID 1239; in the data active means fold change above about 3.3
STAT1 blocker = reduces IFN-gamma driven STAT1 reporter signal; NIH 3T3 STAT1-luciferase reporter, luminescence; inhibition, % at 5.5 µM; actives 0.35% (n = 200,000);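 active means inhibition above a set limit, the mean inhibition across all tested compounds plus 3 SD, cut at about 34% in these data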
STAT1 act = STAT1 signaling activation | NIH 3T3 STAT1-luciferase reporter, IFN-gamma, luminescence; 100% = IFN-gamma alone, no compound | activation (% of control), % at 5.5 µM | actives 2.6% (n = 200,000) | AID 932;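 active means activation above the screen-wide mean activation plus 3 SD, cut at about 130% in these data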
STAT3 activator = increases IL-6 driven STAT3 reporter signal. U3A cells, IL-6 STAT3-luciferase reporter, luminescence; 100% = signal with IL-6 EC80 alone. activation (% of control), % at 5.6 µM. actives 0.91% (n = 190,000). AID 871;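 active means activation above the screen-wide mean of compound activation plus 3 SD, cut at about 130% in these data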
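Material: STAT3-luciferase reporter U3A cells. Controls: IL-6-treated wells, 100% activation. Read-out: % activation versus median of IL-6-stimulated wells. Probe or stimulus: IL-6 stimulus at 33 ng/mL final. Timing: compound 1 h, then IL-6 6 h at 37 °C. Signal: reporter luminescence signal.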
STAT3 blocker = reduces IL-6 driven STAT3 reporter signal. U3A cells, IL-6 STAT3-luciferase reporter, luminescence; host cell line lacks STAT1. inhibition, % at 5.5 µM. actives 0.89% (n = 190,000). AID 862;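 active means inhibition above the mean inhibition across all screened compounds plus 3 SD, cut at about 44% in these data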
APP 5'UTR act = activates APP 5'UTR luciferase reporter | SH-SY5Y APP 5'UTR luciferase reporter, luminescence; zero percent = DMSO vehicle wells | activation, % at 2 µM | actives 1% (n = 190,000) | AID 1276;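 active means activation above a set limit, based on mean plus 3 SD of controls, cut at about 140% in these data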
Large screens that a line does not name were inactive.

O=C(Cc1cccs1)N/N=C/C=C/c1ccccc1	none
O=C(CCS(=O)(=O)c1ccccc1)Nc1ccc2c(c1)OCO2	STAT1 act 135.7
C/C=C/c1ccc(OCC(=O)OCc2csc(Nc3ccc(C)cc3)n2)c(OC)c1	none
Cc1c(C(=O)N(C)C)sc2nc(-c3ccccn3)[nH]c(=O)c12	none
CCN(CC)c1ccc2cc(C(N)=O)c(=N)oc2c1	none
O=C(Nc1ccccc1)Nc1ccc2ocnc2c1	none
Cc1ccsc1/C=N/NC(=O)c1ccccn1	STAT1 act 148.0
Cc1ccc2nc(NC(=O)c3ccco3)sc2c1	STAT1 blocker 59, STAT3 blocker 94
c1ccc2nc(-c3nc4ccccc4o3)ccc2c1	STAT1 blocker 38.0, STAT3 blocker 80.3
O=C(CN1CCCCCC1)Nc1cccc([N+](=O)[O-])c1	none
CNC(=S)N1N=C(c2ccc(C)cc2)CC1c1ccc(Cl)cc1 (configuration not stated)	NF-kB neuron act 4.5
O=[N+]([O-])c1cccnc1NCCNc1ncc(C(F)(F)F)cc1Cl	STAT1 act 137.2
COc1ccc(CC(=O)NNS(=O)(=O)c2ccccc2)cc1OC	none
O=c1c2c3c(sc2ncn1/N=C/c1ccncc1)CCCC3	none
Nc1ccc2c(c1)Cc1cc([N+](=O)[O-])ccc1-2	STAT1 act 134
CC(=O)Nc1ccc(-c2cn3cc(C)ccc3n2)cc1	NF-kB neuron act 5.9, STAT1 act 130, APP 5'UTR act 149
COc1ccc(NC(=S)NC(=O)c2ccc(Br)o2)cc1	STAT1 act 147
CC1(C)O[C@@H]2C[C@H]3[C@@H]4C[C@H](F)C5=CC(=O)CC[C@]5(C)[C@H]4[C@@H](O)C[C@]3(C)[C@]2(C(=O)CO)O1	STAT1 act 135
Cc1cccc(N2CCN(Cc3nc(-c4cccc(Oc5ccccc5)c4)oc3C)CC2)n1	none
Cc1nc(N2CCCCC2)c(C#N)c(C)c1[N+](=O)[O-]	none
Oc1ccc(/C=N/Nc2ncc(Br)cn2)c(O)c1	NF-kB neuron act 5
COC(=O)c1cccc(NC(=O)c2cccc(OC)c2)c1	STAT1 act 131.3
COCCNC(=O)c1cc2oc3ccccc3c2n1C	none
CCN(Cc1ccccc1)c1ccc(N=Nc2nn(C)c(C)c2[N+](=O)[O-])cc1	STAT1 act 133
Cc1ccc(Nc2nc(CSc3nnc(-c4ccncc4)n3C)cs2)cc1	NF-kB neuron act 4.4
C#CCN1C(=O)C(O)(c2c(C)[nH]c3ccccc23)c2ccccc21 (configuration not stated)	none (no result: NF-kB neuron act, STAT1 blocker, STAT1 act, STAT3 activator, STAT3 blocker)
Cc1ccc(CN2CCN(CC(C)C)C(CCO)C2)s1 (configuration not stated)	STAT1 act 135
COc1ccc(NC(=O)CN(C)C2CCCCC2)c([N+](=O)[O-])c1	none
CC(=O)Nc1c(C(=O)O)[nH]c2ccccc12	none
O=C(Nc1nccs1)c1ccc(-c2ccc(Cl)cc2Cl)o1	STAT1 act 146
Cc1ccc(-c2nc(N/N=C/c3cccnc3)c3ccccc3n2)cc1	STAT1 blocker 57, STAT3 blocker 72
Cc1nn(-c2ccccc2)c(Cl)c1C(=O)NCc1cccs1	none
COc1ccc2oc3ccc(OC)cc3c(=O)c2c1	STAT1 act 144
Cc1cc(N2CCOCC2)nc(NCc2ccccc2)n1	none
CCOc1ccccc1NC(=O)NC(=O)N(C)S(=O)(=O)c1ccc(C)cc1	none
O=C1CC(c2ccccc2)=Nc2ccccc2N1	none
O=C1C(C=NCCN2CCOCC2)=C(O)c2ccccc21	STAT1 act 133
CCc1nc2ccccc2c2nc3ccccc3n12	none
C/C(=N\OC(=O)NC(C)C)c1sc(-c2ccc(Cl)cc2)nc1C	NF-kB neuron act 5.79
c1ccc2oc(SCc3cn4ccsc4n3)nc2c1	STAT1 act 138
O=C(N/N=C/c1c[nH]c2ccccc12)c1cc(-c2ccc3ccccc3c2)n[nH]1	STAT1 act 140
O=C(N/N=C/c1ccsc1)c1ccccn1	none
Oc1c(C(c2cccc(F)c2)N2CCN(Cc3ccccc3)CC2)sc2ncnn12 (configuration not stated)	none
O=C(Nc1ccc2c(c1)OCO2)c1ccc(Cl)nc1	none
COc1ccc2c(c1)C1=NN(/C(C)=C/C(C)=O)C(c3ccc(F)cc3)C1CC2 (configuration not stated)	none
COc1ccc(C(=O)C2CCCN(C(=O)c3noc4c3CCCC4)C2)c(C)c1 (configuration not stated)	none
O=C(Cc1ccccc1[N+](=O)[O-])NCc1ccc(Cl)cc1Cl	NF-kB neuron act 4.44, STAT1 act 131.2
Cc1cc(C(=O)COC(=O)c2ccc[nH]c2=O)c(C)n1-c1ccccc1	STAT1 blocker 36, STAT3 blocker 49
O=C(Nc1ccccc1N1CCN(C(=O)c2ccccc2)CC1)c1cc(Br)ccc1Cl	none
NNC(=O)c1cccc(COc2ccc3c(c2)CCC3)c1	STAT1 blocker 59.7, STAT3 blocker 95.0
CCCN(CCC)CC(O)Cn1cc(/C=C/C(=O)c2ccccc2)c2ccccc21 (configuration not stated)	none
CCCC(=O)N1CCN(c2ccc(NC(=O)c3ccc([N+](=O)[O-])o3)cc2Cl)CC1	none (no result: NF-kB neuron act)
Cc1cc(NC(=O)c2ccc(C#N)cc2)on1	none
Cc1ccsc1/C=N/NC(=O)c1cccs1	STAT1 act 133.8
Oc1ccc(/C=N/Nc2nccnc2Cl)c(O)c1	none (no result: APP 5'UTR act)
COc1cc(/C=C(/C(=O)c2cccs2)c2nc3ccccc3[nH]2)cc(OC)c1O	NF-kB neuron act 10
CC1SC(C)C(=O)N(CC(=O)Nc2ccc([N+](=O)[O-])cc2)C1=O (configuration not stated)	none
COc1ccc(C(=O)C2CCCN(S(=O)(=O)C(C)C)C2)c(C)c1 (configuration not stated)	none
COc1cccc(-c2cc(C(=O)Nc3cccnc3)no2)c1	NF-kB neuron act 4.9, STAT1 act 132
CCOc1c2ccc(C(=O)NCCc3ccc(C)cc3)cc2nn1CC	none
COc1ccc(C)cc1-n1nnnc1SC/C(O)=C(\C#N)c1nc2ccccc2[nH]1	none
CC(C)n1cc(NC(=O)c2cc(-c3ccccc3)on2)cn1	STAT1 act 131
Fc1ccc2nc3[nH]c4ccccc4c3nc2c1	NF-kB neuron act 4.39, STAT1 act 213.8, STAT3 activator 135.1, APP 5'UTR act 157.1
COc1cccc(-c2nc3ccc([N+](=O)[O-])cc3o2)c1	NF-kB neuron act 3.36, STAT1 act 136.0, APP 5'UTR act 143.9

Source: PubChem (several laboratories)
